Measured values: ChEMBL document CHEMBL4190218, “Potent Inhibitor of Drug-Resistant HIV-1 Strains Identified from the Medicinal Plant Justicia gendarussa” (J Nat Prod, 2017)

Assays:
[1] = system: Human immunodeficiency virus 1; assay: Antiviral activity against HIV1 virions derived from […] or HIV/HA virions infected 293T cells using human A549 cells as target cells assessed as inhibition of viral replication using compound pre-mixed virions followed by incubation with target cells for 24 hrs by luciferase reporter gene assay based defective HIV1 pseudoviral assay; format: functional, organism-based; details: Human immunodeficiency virus 1, 24 h
How it was run: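 Pseudovirions made by cotransfecting 293T cells with VSV-G, or HA plus NA, envelope plasmids and pNL4-3-Luc.R-.E- vector; supernatant collected at 48 h and filtered. A549 cells, 0.5 × 10^5/well in DMEM. Virus (~2 × 10^6 RLUs) premixed with sample, incubated with cells 24 h, then medium replaced. Luciferase read in lysates 48 h postinfection. Three experiments, each triplicate.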

[2] = system: Human immunodeficiency virus 1; assay: Antiviral activity against NRTI-resistant HIV1 isolate 1617-1 infected in PHA-stimulated human PBMC assessed as reduction in p24 level after 7 days by ELISA; format: functional, organism-based; details: Human immunodeficiency virus 1, isolate 1617-1, PBMC, 168 h
How it was run: (§1)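 Donor PBMCs in R-3 medium (RPMI 1640, 15−20% FBS, 5% IL-2, penicillin/streptomycin, 2 mM L-glutamine), PHA-stimulated (2−3 μg/mL) 7 days; 1 × 10^5 cells/well with compound, challenged with 1000 TCID50 virus. p24 in supernatant by ELISA after 7 days. Seven concentrations (5, 1, 0.2, 0.04, 0.008, […], 0 μg/mL); IC50 versus no-drug wells; AZT positive control; three experiments, each triplicate.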

[3] = system: Human immunodeficiency virus 1; assay: Antiviral activity against HIV1 isolate LAV infected in PHA-stimulated human PBMC assessed as reduction in p24 level after 7 days by ELISA; format: functional, organism-based; details: Human immunodeficiency virus 1, isolate LAV, 168 h; how it was run: as §1
[4] = system: Human immunodeficiency virus 1; assay: Antiviral activity against NNRTI-resistant HIV1 isolate N119 infected in PHA-stimulated human PBMC assessed as reduction in p24 level after 7 days by ELISA; format: functional, organism-based; details: Human immunodeficiency virus 1, isolate N119, PBMC, 168 h; how it was run: as §1
[5] = system: Human immunodeficiency virus 1; assay: Antiviral activity against HIV1 isolate BAL infected in PHA-stimulated human PBMC assessed as reduction in p24 level after 7 days by ELISA; format: functional, organism-based; how it was run: as §1
[6] = system: Human immunodeficiency virus 1; assay: Antiviral activity against HIV1/VSV-G pseudovirus infected in human A549 cells assessed as downregulation of U5/gag gene expression at 0.005 ug/ml after 48 hrs by Taqman-based real-time PCR analysis; format: functional; details: Human immunodeficiency virus 1, A549, 48 h
How it was run: (§2)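 A549 cells infected with VSV-G/HIV pseudovirus while treated with compound or AZT, 10-fold dilutions from 5 μg/mL, triplicate. After 48 h, cells processed for reverse transcription and TaqMan real-time PCR. R/U5 amplicon reads early transcripts, U5/gag reads late transcripts; GAPDH and 18S as internal controls.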

[7] = system: Human immunodeficiency virus 1; assay: Antiviral activity against HIV1 isolate 89.6 infected in PHA-stimulated human PBMC assessed as reduction in p24 level after 7 days by ELISA; format: functional, organism-based; how it was run: as §1
[8] = system: Human immunodeficiency virus 1; assay: Antiviral activity against HIV1 isolate LAV0.04 infected in PHA-stimulated human PBMC assessed as reduction in p24 level after 7 days by ELISA; format: functional, organism-based; how it was run: as §1
HeLa = assay: Cytotoxicity against human HeLa cells at 19 uM after 48 hrs by CellTiter 96 AQueous one solution cell proliferation assay; format: cell-based
How it was run: (§3)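 About 5000 cells/well in DMEM with FBS and penicillin/streptomycin; compound in DMSO added next day, 24 h at 37 °C, 5% CO2, then medium replaced. At 48 h after addition, CellTiter 96 Aqueous One added for 4 h, stopped with 10% SDS, absorbance read at 450 nm.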

[9] = system: Human immunodeficiency virus 1; assay: Antiviral activity against HIV1 isolate SF162 infected in PHA-stimulated human PBMC assessed as reduction in p24 level after 7 days by ELISA; format: functional, organism-based; how it was run: as §1
A549 = assay: Cytotoxicity against human A549 cells at 19 uM after 48 hrs by CellTiter 96 AQueous one solution cell proliferation assay; format: cell-based; details: a549, 48 h; how it was run: as §3
[10] = system: Human immunodeficiency virus 1; assay: Antiviral activity against HIV1/VSV-G pseudovirus infected in human A549 cells assessed as downregulation of R/U5 gene expression at 0.005 ug/ml after 48 hrs by Taqman-based real-time PCR analysis; format: functional; details: Human immunodeficiency virus 1, A549, 48 h; how it was run: as §2
[11] = Cytotoxicity against human PBMC after 48 hrs by CellTiter 96 AQueous one solution cell proliferation assay; format: cell-based
[12] = system: Human immunodeficiency virus 1; assay: Antiviral activity against HIV1/VSV-G pseudovirus infected in human A549 cells assessed as downregulation of U5/gag gene expression after 48 hrs by Taqman-based real-time PCR analysis; format: functional; how it was run: as §2
[13] = system: Human immunodeficiency virus 1; assay: Antiviral activity against HIV1/VSV-G pseudovirus infected in human A549 cells assessed as downregulation of R/U5 gene expression after 48 hrs by Taqman-based real-time PCR analysis; format: functional; how it was run: as §2
[14] = Human immunodeficiency virus 1, isolate BAL, PBMC, 168 h
[15] = Human immunodeficiency virus 1, isolate 89.6, PBMC, 168 h
[16] = Human immunodeficiency virus 1, isolate LAV0.04, PBMC, 168 h
[17] = Human immunodeficiency virus 1, isolate SF162, PBMC, 168 h

Structure (SMILES)	IC50 [1] [nM]	IC50 [2] [nM]	IC50 [3] [nM]	IC50 [4] [nM]	Activity [5]	IC50 [5, 14] [nM]	Activity [7]	IC50 [7, 15] [nM]	Activity [8]	IC50 [8, 16] [nM]	Activity [9]	IC50 [9, 17] [nM]	other results
COc1cc2c(O[C@@H]3OC[C@@H](O)[C@H](O)[C@H]3O)c3c(c(-c4ccc5c(c4)OCO5)c2cc1OC)C(=O)OC3	510												
COc1cc2c(O[C@@H]3O[C@H](CO)[C@@H](O)[C@H](O)[C@H]3O)c3c(c(-c4ccc5c(c4)OCO5)c2cc1OC)C(=O)OC3	770												
COc1cc2c(O)c3c(c(-c4ccc5c(c4)OCO5)c2cc1OC)C(=O)OC3 [DIPHYLLIN]	1710												
Cc1ccnc2c1NC(=O)c1cccnc1N2C1CC1 [NEVIRAPINE]		156	532	> 100000									
COc1cc2c(O[C@@H]3O[C@H](C)[C@@H](O)[C@H](O)[C@H]3O)c3c(c(-c4ccc5c(c4)OCO5)c2cc1OC)C(=O)OC3 [PATENTIFLORIN A]	26.9 to 27	61	108	47	Dose-dependent effect	30	Dose-dependent effect	32	Dose-dependent effect	24	Dose-dependent effect	37	IC50 ([5]; pbmc): 32 nM; inhibition at 0.005 µg/mL [6]: 75%; IC50 ([7]; pbmc): 31 nM; IC50 ([8]; pbmc): 32 nM; Activity (HeLa): Non-Toxic; IC50 ([9]; pbmc): 30 nM; Activity (A549): Non-Toxic; inhibition at 0.005 µg/mL [10]: 75%; CC50 at 48 h [11]: 75000 nM
Cc1cn([C@H]2C[C@H](N=[N+]=[N-])[C@@H](CO)O2)c(=O)[nH]c1=O [ZIDOVUDINE]		3510	72	5.2	Dose-dependent effect	77	Dose-dependent effect	95	Dose-dependent effect	79	Dose-dependent effect	85	Activity [12]: Dose-dependent effect; inhibition (INH) [12]: 40%; Activity [13]: Dose-dependent effect; inhibition (INH) [13]: 40%
